# Experimental data as given in the RNAGym collection of RNA variant scans (doi:10.1126/science.aae0568).
# This sample holds only a part of the variants without activity.
# B1: tRNA (parent)
# chain: GUUCCGUUGGCGUAAUGGUAACGCGUCUCCCUCCUAAGGAGAAGACUGCGGGUUCGAGUCCCGUACGGAACG
# Variants of: B1
# Test: yeast fitness relative to wild type (ratio to wild type); higher = fitter; tRNA-Arg(CCU), competitive growth, 37 C, YPD
# Outline: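 Start and end populations of a pooled competition were compared by 100-nucleotide paired-end sequencing of gene amplicons. The Saccharomyces cerevisiae strains carried tRNA-Arg(CCU) gene variants at the native genomic locus, synthesised with a 3% per-site mutation rate at 69 sites, and competed in YPD at 37°C for 24 hours in six parallel replicates. Darwinian fitness relative to wild type was based on the change in genotype frequencies. Genotypes required ≥ 100 starting reads, and estimates < 0.5 were set to 0.5.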
row,Variant,yeast fitness
1,C31U A40G G63A A70U,≤ 0.5
2,C31U G68U,0.846
3,C31U A43U G48A U53A C62U,≤ 0.5
4,C31U C33U A37G U59A U64G,0.525
5,C31G A43C A70U,0.637
6,C31G C33U U54G C55A,≤ 0.5
7,C31U C46A A65C,0.73
8,C31G C46A G63C A65U,0.509
9,C31G C34U A40C A69C,≤ 0.5
10,C31G U32C A37U A69C,≤ 0.5
11,C31G U53A,0.694
12,C31U G38A A40C G68C A70U,≤ 0.5
13,C31G C34U A42U A70C,≤ 0.5
14,C31G U32G C33U A70G,≤ 0.5
15,C31G G56C C61A,≤ 0.5
16,C31U G48A A65G,0.917
17,C31U A37U C60G,≤ 0.5
18,C31G A40U A45C,0.533
19,C31U G38A,0.81
20,C31G G41C,0.696
21,C31G G51C,0.756
22,C31U A65U,0.955
23,C31G G44U A70C,≤ 0.5
24,C31G A37C A57U,≤ 0.5

row,Variant,yeast fitness
1,C31G U59C,0.871
2,C31G U59G,0.734
3,C31G A40G A45C U53A A70U,≤ 0.5
4,C31G C33U A42C C66G,≤ 0.5
5,C31G A65C C66U,≤ 0.5
6,C31U A36C A45C C61G,≤ 0.5
7,C31U A42U A70U,1.14
8,C31U A70G,1.1
9,C31U C61A A69C,0.597
10,C31U C61A A69U,0.633
11,C31U C34G,0.591
12,C31U C34U,0.748
13,C31G C60G C62A,0.624
14,C31G C33G A70U,≤ 0.5
15,C31G A65U G67C,0.567
16,C31G U64A A69C,≤ 0.5
17,C31G U32G C55A C62G A65U,0.688
18,C31G C66G A69G,0.545
19,C31G A42G U47G,0.573
20,C31U C46U,1.02
21,C31U U32C G41C G68U,≤ 0.5
22,C31G C55A,0.605
23,C31G G58A,0.785
24,C31G C34U G67U,≤ 0.5

row,Variant,yeast fitness
1,C31G G41C G50C C60U A69C,≤ 0.5
2,C31U U54G,0.535
3,C31U A36U G51A A70U,0.693
4,C31U G58A A65G,0.73
5,C31G G52C A57U,0.599
6,C31U C55U,0.72
7,C31U C55G,0.629
8,C31G G44C A65G A69C,≤ 0.5
9,C31U G44C A69C,0.585
10,C31U G44C A69U,0.634
11,C31U C34G A42C U47G A65C C66U,≤ 0.5
12,C31U A37G,0.69
13,C31U A37U,0.744
14,C31U C49G C61A,≤ 0.5
15,C31U A45U C55U,≤ 0.5
16,C31U C62A,0.776
17,C31U C62U,0.907
18,C31U C62G,0.949
19,C31U C66U G67A,0.596
20,C31G C34U C46U G56A C62U,≤ 0.5
21,C31U A42G C62U,0.583
22,C31U A36C G38A,0.558
23,C31U C66U A69U,0.807
24,C31G A65U,0.799

row,Variant,yeast fitness
1,C31U A40G A70U,0.55
2,C31G A70G,0.914
3,C31U U47C,0.934
4,C31U C33U A37C C55U,≤ 0.5
5,C31U G41C A43C G48A C60G,≤ 0.5
6,C31G A42U,0.983
7,C31G C55U U59A,0.559
8,C31G G67U A69C,0.526
9,C31U A43G U53C,0.513
10,C31U G50C,0.955
11,C31U U54G C55U,0.566
12,C31G A40U,0.998
13,C31G A40C,0.718
14,C31U U59A C60G,0.516
15,C31G C66A,0.702
16,C31U C60G,0.696
17,C31U C60A,0.563
18,C31G A45G A65G,0.628
19,C31U C34A A36G G38C A69U,≤ 0.5
20,C31U A36U A43C C55G,≤ 0.5
21,C31G G38A G63U,≤ 0.5
22,C31U C46G C55U,0.542
23,C31U G58A U59A,0.672
24,C31U G48C A69C,0.67

row,Variant,yeast fitness
1,C31G A37G U54A,0.681
2,C31U A43C U54C A65C,≤ 0.5
3,C31G A45C C49A A70G,≤ 0.5
4,C31G U35A A65U,0.622
5,C31G A42U G58C,0.538
6,C31G G38C A43U C62G,≤ 0.5
7,C31G A43G G51A,0.593
8,C31U A37U C46A C49A C55A C66G,0.663
9,C31G G44A,1.07
10,C31G C33U A37C A65U,0.538
11,C31G G48A,0.925
12,C31U C34A C61G,≤ 0.5
13,C31G A43G C49U G68A A69C,≤ 0.5
14,C31G G51C C66U,0.566
15,C31U A40C G56A A57U,≤ 0.5
16,C31G G44C C46U,1
17,C31U C49G A69C,0.636
18,C31G C33A C66A,0.734
19,C31G C33G G39C,0.508
20,C31U C34U A57C,≤ 0.5
21,C31U A37C G63A,≤ 0.5
22,C31U G48A C61G C62A,0.602
23,C31G A45G C60G,≤ 0.5
24,C31G C33A G48C,≤ 0.5

row,Variant,yeast fitness
1,C31G C61A G67C,≤ 0.5
2,C31G U32G,0.556
3,C31G U32A,0.766
4,C31G U47A,0.847
5,C31U C33A A69U,≤ 0.5
6,C31G A43U C46G,0.586
7,C31U A40G C46G A65G,≤ 0.5
8,C31G A45U C62U,0.876
9,C31U C61U,0.93
10,C31U C61G,0.707
11,C31U C61A,0.726
12,U32A A36G,0.814
13,C31G U64C,0.777
14,C31G U64G,0.714
15,C31G C61A,0.65
16,C31G G51C G56A U64A,≤ 0.5
17,C31U C34A A36G G38C G51A,≤ 0.5
18,C31U A36U A45C C46G G48C,0.53
19,C31G G48C G58A,0.821
20,C31U C66U,1.03
21,C31U A36U A69C,0.591
22,C31U A37G U54A,≤ 0.5
23,C31G A43U U47A,0.605
24,C31U A37G A45C C62G,0.593

row,Variant,yeast fitness
1,C31G G38A,0.802
2,C31G G38C,0.826
3,C31G C33U A42G U64C A65G,≤ 0.5
4,C31G A57C C61U,≤ 0.5
5,C31G C34U C55U G63A,≤ 0.5
6,C31G C34U A40C C66A,≤ 0.5
7,C31U U47G G67C,≤ 0.5
8,C31U A36G A57U,≤ 0.5
9,C31U U53C C62G,0.625
10,C31U A36U A45C C62U,≤ 0.5
11,C31G A37U G48C,0.528
12,C31U U64G,0.775
13,C31U U64C,0.817
14,C31U A36U,0.591
15,C31U A36G,0.857
16,C31G C34G A36G C66A,≤ 0.5
17,C31U A40U C66A,≤ 0.5
18,C31G U54C,0.798
19,C31G A57G,0.771
20,C31G A57C,0.617
21,C31G A57U,0.726
22,C31G C34U G56A G58C,≤ 0.5
23,C31G A65U A70G,0.589
